Legend:
[1] = Dissociation constant, pKa at pH 2 to 11 by spectrophotometric titration method; type: physicochemical
In short: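 pKa determined by a spectrophotometric titration method.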

Rattus norvegicus = species: Rattus norvegicus; assay: Metabolic stability in rat liver microsomes assessed as compound remaining after 10 mins
[2] = target: T1, Corticotropin-releasing factor receptor 1 (Rattus norvegicus, UniProt P35353); assay: Displacement of [125I]Tyr-ovine-CRF from CRF1 receptor in rat frontal cortex homogenate by gamma counting; type: tissue-based
T1 sequence (P35353 whole entry): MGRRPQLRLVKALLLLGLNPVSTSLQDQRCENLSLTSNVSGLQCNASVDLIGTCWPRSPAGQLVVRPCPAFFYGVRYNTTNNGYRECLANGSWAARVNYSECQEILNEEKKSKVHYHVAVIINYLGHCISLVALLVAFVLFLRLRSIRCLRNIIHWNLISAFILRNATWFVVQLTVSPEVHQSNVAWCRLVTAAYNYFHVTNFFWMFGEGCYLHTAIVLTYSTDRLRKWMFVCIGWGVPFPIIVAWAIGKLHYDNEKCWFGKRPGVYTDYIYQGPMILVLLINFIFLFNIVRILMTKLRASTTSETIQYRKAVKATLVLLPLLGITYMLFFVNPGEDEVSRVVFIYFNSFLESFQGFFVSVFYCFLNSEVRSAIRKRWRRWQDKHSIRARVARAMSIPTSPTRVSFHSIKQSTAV

Homo sapiens = species: Homo sapiens; assay: Metabolic stability in human liver microsomes assessed as compound remaining after 10 mins

Row | SMILES | pKa [1] | remaining at 10 min (Rattus norvegicus) [%] | IC50 [2] [nM] | remaining at 10 min (Homo sapiens) [%]
1 | COc1ccc(Nc2nc(Cl)cn([C@H](C)C3CC3)c2=O)c(C)n1 | 3.2 | 60 | 11 | 89
2 | COc1ccc(Nc2nc(Cl)cn([C@H](C)C3CC3)c2=O)c(OC)n1 | – | 25 | 17 | 43
3 | Cc1cc(C)c(Nc2nc(Cl)cn([C@H](C)C3CC3)c2=O)c(C)n1 | 7.9 | 76 | 65 | 87
4 | Cc1cc(Nc2nc(Cl)cn([C@H](C)C3CC3)c2=O)c(C)nc1OC(F)F | < 2 | 86 | – | 100
5 | COC[C@@H](C1CC1)n1cc(Cl)nc(Nc2c(C)nc(OC)nc2OC)c1=O | – | 25 | 31 | 71
6 | Cc1nc(OC(F)F)ccc1Nc1nc(Cl)cn([C@H](C)C2CC2)c1=O | < 2 | – | 1.2 | –
7 | COc1nc(C)nc(C#N)c1Nc1nc(Cl)cn([C@H](C)C2CC2)c1=O | – | – | 140 | –
8 | COc1nc(C)c(Nc2nc(Cl)cn([C@H](C)C3CC3)c2=O)cc1C | 3.6 | 55 | – | 77
9 | COC[C@@H](C1CC1)n1cc(Cl)nc(Nc2ccc(OC(F)F)nc2C)c1=O | – | – | 0.8 | –
10 | COc1ccc(Nc2nc(Cl)cn([C@H](C)C3CC3)c2=O)c(C(F)(F)F)n1 | < 2 | – | 1.6 | –
11 | COC[C@H](C1CC1)n1cc(Cl)nc(Nc2c(C)nc(OC)nc2OC)c1=O | – | 18 | 90 | 45
12 | Cc1cc(OC(F)F)nc(C)c1Nc1nc(Cl)cn([C@H](C)C2CC2)c1=O | < 2 | 84 | 2.1 | 89
13 | COc1nc(C(F)(F)F)c(Nc2nc(Cl)cn([C@H](C)C3CC3)c2=O)cc1C | – | – | 1.2 | –
14 | Cc1cc(Nc2nc(Cl)cn([C@H](C)C3CC3)c2=O)c(C)nc1N1CCCC1 | – | 26 | 6.8 | 57
15 | Cc1cc(Nc2nc(Cl)cn([C@H](C)C3CC3)c2=O)c(C)nc1N(C)C | – | 29 | 0.68 | 54
16 | COc1cc(C)c(Nc2nc(Cl)cn([C@H](C)C3CC3)c2=O)c(C)n1 | 3.8 | 81 | 12 | 79
17 | CC[C@H](C)[C@H](NC(=O)[C@H](CC(=O)O)NC(=O)[C@H](CC(C)C)NC(=O)[C@H](CC(C)C)NC(=O)[C@H](CCCCN)NC(=O)[C@H](CCCN=C(N)N)NC(=O)[C@H](CC(N)=O)NC(=O)[C@H](CO)NC(=O)[C@H](Cc1cnc[nH]1)NC(=O)[C@H](C)NC(=O)[C@H](CCC(N)=O)NC(=O)[C@H](CCC(N)=O)NC(=O)[C@H](C)NC(=O)[C@H](CC(C)C)NC(=O)[C@H](CCC(N)=O)NC(=O)[C@H](CC(=O)O)NC(=O)[C@H](C)NC(=O)[C@H](CCCCN)NC(=O)[C@@H](NC(=O)[C@H](CCSC)NC(=O)[C@H](CCC(=O)O)NC(=O)[C@H](CC(C)C)NC(=O)[C@@H](NC(=O)[C@H](CCC(=O)O)NC(=O)[C@H](CCCN=C(N)N)NC(=O)[C@H](CC(C)C)NC(=O)[C@H](CC(C)C)NC(=O)[C@H](Cc1cnc[nH]1)NC(=O)[C@H](Cc1ccccc1)NC(=O)[C@@H](NC(=O)[C@H](CC(C)C)NC(=O)[C@H](CC(=O)O)NC(=O)[C@H](CC(C)C)NC(=O)[C@H](CO)NC(=O)[C@@H](NC(=O)[C@@H]1CCCN1C(=O)[C@@H]1CCCN1C(=O)[C@H](CCC(=O)O)NC(=O)[C@H](CCC(N)=O)NC(=O)[C@@H](N)CO)[C@@H](C)CC)[C@@H](C)O)C(C)C)[C@@H](C)O)C(=O)N[C@@H](C)C(N)=O | – | – | 2.9 | –
18 | CCOc1nc(C)c(Nc2nc(Cl)cn([C@H](C)C3CC3)c2=O)cc1C | – | 81 | 2.7 | 93
19 | COC[C@H](C1CC1)n1cc(Cl)nc(Nc2c(C)cc(OC(F)F)nc2C)c1=O | – | – | 4.7 | –
20 | Cc1nc(C(F)(F)F)ccc1Nc1nc(Cl)cn([C@H](C)C2CC2)c1=O | – | – | 720 | –
21 | COC[C@H](C1CC1)n1cc(Cl)nc(Nc2ccc(OC(F)F)nc2C)c1=O | – | – | 1.2 | –
22 | COc1nc(C)c(Nc2nc(Cl)cn([C@H](C)C3CC3)c2=O)c(OC)n1 | – | 81 | 240 | 86

Source: ChEMBL document CHEMBL1155418, “Synthesis and structure-activity relationships of N3-pyridylpyrazinones as corticotropin-releasing factor-1 (CRF1) receptor antagonists” (Bioorg Med Chem Lett, 2010)
